Source: PubChem BioAssay
TNAP inh hiacc – TNAP (human) inhibition, high acceptor. P05186. 200,000 tested, 0.03% active. purified TNAP, CDP-star luminescence, 1 M DEA. inhibition, % at 20 µM;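 active means over 50% inhibition of tissue-nonspecific alkaline phosphatase at 20 µM in the single-dose screen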
Target sequence (P05186 whole entry, looked up): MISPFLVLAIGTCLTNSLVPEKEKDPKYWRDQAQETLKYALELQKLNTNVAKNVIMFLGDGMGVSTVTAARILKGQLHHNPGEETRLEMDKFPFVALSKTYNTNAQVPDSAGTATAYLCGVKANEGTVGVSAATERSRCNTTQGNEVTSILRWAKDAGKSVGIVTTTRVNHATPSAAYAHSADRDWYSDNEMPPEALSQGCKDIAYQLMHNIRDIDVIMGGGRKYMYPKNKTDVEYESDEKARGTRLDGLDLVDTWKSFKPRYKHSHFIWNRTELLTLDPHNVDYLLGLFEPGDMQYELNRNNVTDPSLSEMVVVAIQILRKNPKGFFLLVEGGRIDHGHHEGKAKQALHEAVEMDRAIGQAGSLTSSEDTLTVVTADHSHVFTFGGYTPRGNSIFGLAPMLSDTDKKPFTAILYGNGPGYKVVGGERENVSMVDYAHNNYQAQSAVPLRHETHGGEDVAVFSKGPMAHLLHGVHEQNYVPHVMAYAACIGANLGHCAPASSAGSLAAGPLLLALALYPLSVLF
TNAP inh noacc – blocks human TNAP activity with no phosphate acceptor present | purified TNAP, CDP-star luminescence, 30 min | P05186 | AID 1012 | 200,000 tested, 0.26% active | inhibition, % at 20 µM;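 active means tissue-nonspecific alkaline phosphatase inhibition above about 50% at 20 µM in the single-dose screen, limit read from the data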
TNAP act hiacc – activators of human TNAP at high phosphate acceptor concentration; P05186; purified TNAP, CDP-star luminescence, 1 M DEA, 30 min; stronger effect = higher value; 0 = EDTA background, 1 = DMSO-only activity; activation factor at 20 µM; 200,000 tested, under 10 active;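 active means activation factor at least 2 at 20 µM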
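Test system – human TNAP · Doses – 20 µM single point · Incubation – 30 min, room temperature · Signal – luminescent substrate turnover signal · Read-out basis – activation factor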
Ins promoter up – MIN6 insulin promoter up-regulation. MIN6 insulin promoter-GFP reporter, high-content imaging; stronger effect = higher value. z-score at 5 µM. 190,000 tested, 0.3% active;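 active means z-score above 3 at 5 µM with at least 500 cells counted in the well; inconclusive means wells under 500 cells, flagged as cytotoxic or low count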
Autophagy HCS – alters autophagy in cells; MEF GFP-LC3 puncta imaging; test concentration mostly 10 µM; 190,000 tested, 0.98% active; calls only at 10 µM (by protocol);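 active means percentage of spot-positive cells more than 3 SD above its plate mean, without a fluorescence outlier flag or 80% toxicity; inconclusive means no clear call, values can overlap the other calls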
NCF1 inh – p47phox (human) inhibition; AID 1274; p47phox/p22phox peptide binding, fluorescence polarization, 2 h; P14598; inhibition, % at 24.7 µM; 220,000 tested, 0.53% active;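 active means inhibition above about 30%, limit read from the data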
A number is an active result; – = inactive; ? = inconclusive; · = no result given; + = active, no number. The list is not random: actives were taken first. Their share in the collection is about 1.8%.

SMILES	TNAP inh hiacc	TNAP inh noacc	TNAP act hiacc	Ins promoter up	Autophagy HCS	NCF1 inh
CC(=O)N(C)c1ccc(C(O)(C(F)(F)F)C(F)(F)F)cc1	–	–	–	·	–	–
CC(=O)c1sc2nc(-c3cccs3)cc(C(F)(F)F)c2c1N	–	–	–	·	+	–
Cc1cc(C)nc(N2N=C(C(F)(F)F)CC2=O)n1	·	·	·	–	·	–
c1ccc(COc2ccc(OCCCCN3CCCCC3)cc2)cc1	–	–	–	–	+	–
COc1cccc(-n2c(=O)c3cc(OC)c(OC)cc3n(CC(=O)Nc3cc(C)[nH]n3)c2=O)c1	–	–	–	–	–	–
O=C(NC1CCCc2ccccc21)c1cccc(S(=O)(=O)N2CCOCC2)c1 (stereo unspecified)	–	–	–	–	–	–
Cc1cc(-c2cc(N)n(-c3ccccc3)n2)c(C)n1C1CCCC1	–	–	–	–	+	–
Cc1cc(NC(=O)c2ccc(S(=O)(=O)N3CCCC3)cc2)nc2c1c(=O)oc1ccccc12	–	–	–	·	+	–
O=C(O)c1ccc(NC(CSCc2ccccc2F)C(=O)O)c([N+](=O)[O-])c1 (stereo unspecified)	–	–	–	–	–	–
CCCCN(CCCC)c1nc2ccccc2nc1C(C#N)C(=O)NCCCOC (stereo unspecified)	–	–	–	·	+	–
Cc1cc(C)n(-c2ccc(F)cc2CN2CCN(C3CCCC3)C(CCO)C2)n1 (stereo unspecified)	–	–	–	–	+	–
Cc1cccc(OCC(=O)O/N=C(\N)c2ccc(Br)cc2)c1	·	·	·	–	·	–
CCn1c(SCC(=O)Nc2c(C#N)cnn2-c2ccccc2)nnc1-c1cccs1	·	·	·	–	·	–
CCOC(=O)c1c(/N=C/N(C)C)sc(/C=N/Nc2ccccc2)c1-c1ccc(Cl)cc1	–	–	–	–	–	–
Cc1ccc(NC(=O)CSc2nnc(-c3cccs3)o2)cc1S(=O)(=O)N(C)C	–	–	–	–	–	–
CC(C)(C)c1ccc(C2CC2C(=O)N/N=C\c2cc3ccccc3nc2Cl)cc1 (stereo unspecified)	–	–	–	·	–	–
CCN(CC)S(=O)(=O)c1cc(NC(=O)CSc2nnc(-c3cccs3)o2)ccc1C	–	–	–	–	–	51.9
CCc1ccc2c(c1)C1(C(=O)N2)N2CCCC2C(C(=O)c2ccc3ccccc3c2)C12C(=O)Nc1ccccc12 (stereo unspecified)	–	–	–	–	–	–
Oc1ccc(Nc2nc(N3CCCC3)c3ccccc3n2)cc1	–	–	–	?	+	–
Cc1ccc(-c2[nH]ncc2/C=N/n2c(COc3ccccc3)nc3ccccc3c2=O)cc1	–	–	–	–	+	–
CCOC(=O)c1[nH]c(C)c(C(=O)c2cc(F)ccc2F)c1C	–	–	–	–	+	–
CCCN1C(=O)/C(=c2\s/c(=C3\C=Cc4ccccc4N3CC)c(=O)n2-c2ccccc2)SC1=S	–	–	–	–	–	70
O=C(Oc1ccccc1)c1cccc2cccnc12	–	–	–	·	–	99.2
CCN1CCN(CCCOc2ccc(-c3ccccc3)cc2)CC1	–	–	–	–	+	–
CC(=O)Nc1ccc(-c2cc(NC(C)=O)n(-c3ccccc3)n2)cc1	–	–	–	–	–	–
SMILES	TNAP inh hiacc	TNAP inh noacc	TNAP act hiacc	Ins promoter up	Autophagy HCS	NCF1 inh
CCc1ccc(NC(=O)C(CC)Sc2nc3cc4c(cc3c(=O)n2Cc2ccco2)OCO4)cc1 (stereo unspecified)	–	–	–	–	+	–
CCN(CC)c1ccc(/C=C(\C#N)c2nc(-c3cccs3)c(NC(C)=O)s2)cc1	–	–	–	17	+	–
O=c1oc(-c2cccs2)nc2sc3c(c12)CCCC3	–	–	–	–	–	–
O=C1OC(c2cccs2)=N/C1=C/c1ccc(-c2cccc(C(=O)O)c2)o1	–	–	–	–	–	–
CCN1CCN(CCCOc2ccccc2-c2ccccc2)CC1	–	–	–	–	–	–
CCCn1c(=C(C#N)C#N)s/c(=C2\C=Cc3ccccc3N2CC)c1=O	–	–	–	–	–	37
Cc1nc(CN(C)C(=O)c2ccccc2OC2CCN(S(C)(=O)=O)CC2)cs1	–	–	–	–	+	–
CC1CCN(C(=O)CN2C(=O)C(=O)c3ccccc32)CC1	–	–	–	–	+	–
N=c1n(CCN2CCOCC2)c2ccccc2n1CC(=O)c1ccc(Cl)c(Cl)c1	–	–	–	–	–	–
CC(NC(=O)CCc1nnc(CCCc2ccccc2)o1)c1ccccc1 (stereo unspecified)	–	–	–	·	–	–
CC(C)CCn1c2ccccc2c2cc(CC(N)=O)ccc21	·	·	·	·	·	–
COC(=O)c1ccccc1NC1=C/C(=N\S(=O)(=O)c2cccs2)c2ccccc2C1=O	–	–	–	–	–	182.6
Cc1ccc(S(=O)(=O)c2ccc(Cl)cc2)cc1S(=O)(=O)NC(C)C(=O)O (stereo unspecified)	–	–	–	–	–	–
